How the values were obtained:
Beta-secretase 1 [1] = biological target: T1, Beta-secretase 1 (Homo sapiens, UniProt P56817); assay: Inhibition of human recombinant BACE1 at 2 uM by FRET assay
Procedure, shortened: (§1)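 Single-point screen of BACE1 inhibition, run first at the higher concentration and then at the lower one. Read-out is percent inhibition.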

Beta-secretase 1 [2] = biological target: T1, Beta-secretase 1; assay: Inhibition of human recombinant BACE1 at 0.2 uM by FRET assay; procedure, shortened: as §1
Beta-secretase 1 [3] = biological target: T1, Beta-secretase 1; assay: Inhibition of human recombinant BACE1 by FRET assay

T1 sequence (P56817 whole entry): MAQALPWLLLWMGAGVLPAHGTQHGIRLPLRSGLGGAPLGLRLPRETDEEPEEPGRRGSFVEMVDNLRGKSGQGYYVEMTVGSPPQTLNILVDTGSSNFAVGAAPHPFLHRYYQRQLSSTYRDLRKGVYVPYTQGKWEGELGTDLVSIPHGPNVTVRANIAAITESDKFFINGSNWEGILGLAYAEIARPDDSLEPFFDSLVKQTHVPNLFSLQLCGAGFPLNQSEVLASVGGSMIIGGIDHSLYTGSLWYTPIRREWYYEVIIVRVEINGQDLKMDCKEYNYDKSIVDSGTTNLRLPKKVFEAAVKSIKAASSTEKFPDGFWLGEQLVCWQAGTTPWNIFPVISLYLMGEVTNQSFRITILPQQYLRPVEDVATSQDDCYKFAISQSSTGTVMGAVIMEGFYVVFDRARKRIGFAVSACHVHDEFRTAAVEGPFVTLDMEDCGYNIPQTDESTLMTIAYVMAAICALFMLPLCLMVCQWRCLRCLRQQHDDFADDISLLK

inhibition (Beta-secretase 1 [1]) [%]	inhibition (Beta-secretase 1 [2]) [%]	IC50 (Beta-secretase 1 [3]) [nM]	Compound
87	46	–	CC(C)[C@H](NC(=O)[C@@H](N)CNC(=O)c1cc(O)ccc1O)C(=O)N[C@@H](CC1CCCCC1)C(=O)N[C@@H](Cc1ccccc1)[C@@H](O)C(=O)NC1(c2ccccc2)CCCCC1
97	77	40.6	CC(C)[C@H](NC(=O)[C@@H](N)CNC(=O)c1[nH]c(=O)[nH]c(=O)c1F)C(=O)N[C@@H](CC1CCCCC1)C(=O)N[C@@H](Cc1ccccc1)[C@@H](O)C(=O)NC1(c2ccccc2)CCCCC1
98	84	29	CC(C)[C@H](NC(=O)[C@@H](N)CNC(=O)c1[nH]c(=O)[nH]c(=O)c1F)C(=O)N[C@@H](CC1CCCCC1)C(=O)N[C@@H](Cc1ccccc1)[C@@H](O)C(=O)NC1(c2ccccc2)CCCC1
93	59	–	CC(C)C[C@H](NC(=O)[C@@H](NC(=O)[C@@H](N)CNC(=O)c1[nH]c(=O)[nH]c(=O)c1F)C(C)C)C(=O)N[C@@H](Cc1ccccc1)[C@@H](O)C(=O)NC1(c2ccccc2)CCN(Cc2ccccc2)CC1
88	47	–	CC(C)C[C@H](NC(=O)[C@@H](NC(=O)[C@@H](N)CNC(=O)c1cc(O)ccc1O)C(C)C)C(=O)N[C@@H](Cc1ccccc1)[C@@H](O)C(=O)N[C@@H](C)c1ccccc1
99	83	20.4	CC(C)C[C@H](NC(=O)[C@@H](NC(=O)[C@@H](N)CNC(=O)c1[nH]c(=O)[nH]c(=O)c1F)C(C)C)C(=O)N[C@@H](Cc1ccccc1)[C@@H](O)C(=O)N[C@@H](C)c1ccccc1
57	–	–	CC(C)[C@H](NC(=O)[C@@H](N)CNC(=O)c1cc(O)ccc1O)C(=O)N[C@@H](CC1CCCCC1)C(=O)N[C@@H](Cc1ccccc1)[C@@H](O)C(=O)NC1(c2ccccc2)CCN(Cc2ccccc2)CC1
89	49	–	CC(C)[C@H](NC(=O)[C@@H](N)CNC(=O)c1cc(O)ccc1O)C(=O)N[C@@H](CC1CCCCC1)C(=O)N[C@@H](Cc1ccccc1)[C@@H](O)C(=O)NC(C)(C)c1ccccc1
98	83	27	CC(C)C[C@H](NC(=O)[C@@H](NC(=O)[C@@H](N)CNC(=O)c1[nH]c(=O)[nH]c(=O)c1F)C(C)C)C(=O)N[C@@H](Cc1ccccc1)[C@@H](O)C(=O)NC(C)(C)c1ccccc1
95	64	–	CC(C)[C@H](NC(=O)[C@@H](N)CNC(=O)c1[nH]c(=O)[nH]c(=O)c1F)C(=O)N[C@@H](CC1CCCCC1)C(=O)N[C@@H](Cc1ccccc1)[C@@H](O)C(=O)NC1(c2ccccc2)CCN(Cc2ccccc2)CC1
90	58	–	CC(C)C[C@H](NC(=O)[C@@H](NC(=O)[C@@H](N)CNC(=O)c1cc(O)ccc1O)C(C)C)C(=O)N[C@@H](Cc1ccccc1)[C@@H](O)C(=O)NC1(c2ccccc2)CCCC1
87	44	–	CC(C)C[C@H](NC(=O)[C@@H](NC(=O)[C@@H](N)CNC(=O)c1cc(O)ccc1O)C(C)C)C(=O)N[C@@H](Cc1ccccc1)[C@@H](O)C(=O)N[C@H](C)c1ccccc1
86	43	–	CC(C)C[C@H](NC(=O)[C@@H](NC(=O)[C@@H](N)CNC(=O)c1cc(O)ccc1O)C(C)C)C(=O)N[C@@H](Cc1ccccc1)[C@@H](O)C(=O)NC1(c2ccccc2)CCCCC1
59	–	–	CC(C)C[C@H](NC(=O)[C@@H](NC(=O)[C@@H](N)CNC(=O)c1cc(O)ccc1O)C(C)C)C(=O)N[C@@H](Cc1ccccc1)[C@@H](O)C(=O)NC1(c2ccccc2)CCN(Cc2ccccc2)CC1
89	58	–	CC(C)[C@H](NC(=O)[C@@H](N)CNC(=O)c1cc(O)ccc1O)C(=O)N[C@@H](CC1CCCCC1)C(=O)N[C@@H](Cc1ccccc1)[C@@H](O)C(=O)NC1(c2ccccc2)CCCC1
99	86	11.6	CC(C)C[C@H](NC(=O)[C@@H](NC(=O)[C@@H](N)CNC(=O)c1[nH]c(=O)[nH]c(=O)c1F)C(C)C)C(=O)N[C@@H](Cc1ccccc1)[C@@H](O)C(=O)NC1(c2ccccc2)CCCC1
88	51	–	CC(C)[C@H](NC(=O)[C@@H](N)CNC(=O)c1cc(O)ccc1O)C(=O)N[C@@H](CC1CCCCC1)C(=O)N[C@@H](Cc1ccccc1)[C@@H](O)C(=O)N[C@H](C)c1ccccc1
98	85	24.8	CC(C)C[C@H](NC(=O)[C@@H](NC(=O)[C@@H](N)CNC(=O)c1[nH]c(=O)[nH]c(=O)c1F)C(C)C)C(=O)N[C@@H](Cc1ccccc1)[C@@H](O)C(=O)NC1(c2ccccc2)CCCCC1
98	78	31.9	CC(C)[C@H](NC(=O)[C@@H](N)CNC(=O)c1[nH]c(=O)[nH]c(=O)c1F)C(=O)N[C@@H](CC1CCCCC1)C(=O)N[C@@H](Cc1ccccc1)[C@@H](O)C(=O)NC(C)(C)c1ccccc1
89	54	–	CC(C)[C@H](NC(=O)[C@@H](N)CNC(=O)c1cc(O)ccc1O)C(=O)N[C@@H](CC1CCCCC1)C(=O)N[C@@H](Cc1ccccc1)[C@@H](O)C(=O)N[C@@H](C)c1ccccc1
98	81	34.8	CC(C)C[C@H](NC(=O)[C@@H](NC(=O)[C@@H](N)CNC(=O)c1[nH]c(=O)[nH]c(=O)c1F)C(C)C)C(=O)N[C@@H](Cc1ccccc1)[C@@H](O)C(=O)N[C@H](C)c1ccccc1
98	80	24.2	CC(C)[C@H](NC(=O)[C@@H](N)CNC(=O)c1[nH]c(=O)[nH]c(=O)c1F)C(=O)N[C@@H](CC1CCCCC1)C(=O)N[C@@H](Cc1ccccc1)[C@@H](O)C(=O)N[C@@H](C)c1ccccc1
98	79	39.6	CC(C)[C@H](NC(=O)[C@@H](N)CNC(=O)c1[nH]c(=O)[nH]c(=O)c1F)C(=O)N[C@@H](CC1CCCCC1)C(=O)N[C@@H](Cc1ccccc1)[C@@H](O)C(=O)N[C@H](C)c1ccccc1
88	44	–	CC(C)C[C@H](NC(=O)[C@@H](NC(=O)[C@@H](N)CNC(=O)c1cc(O)ccc1O)C(C)C)C(=O)N[C@@H](Cc1ccccc1)[C@@H](O)C(=O)NC(C)(C)c1ccccc1

— ChEMBL document CHEMBL1817649, “Structure-guided design and synthesis of P1' position 1-phenylcycloalkylamine-derived pentapeptidic BACE1 inhibitors” (Bioorg Med Chem, 2011)
